Results: ChEMBL document CHEMBL1149099, “Comparative in vivo stability of copper-64-labeled cross-bridged and conventional tetraazamacrocyclic complexes” (J Med Chem, 2004)

Experiments:
Rattus norvegicus [1] = species on record: Rattus norvegicus; assay: Biodistribution of radiolabeled compound in rat kidney after 5 min activity expressed as %ID/Organ; assay type: ADME, organism-based; conditions: in vivo
How it was run: (§1)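 Mature female Sprague-Dawley rats (180–200 g) each received the 64Cu complex diluted with saline, about 15 μCi in 150 μL. Groups were sacrificed at 5 min, 30 min, 2 h and 24 h postinjection. Organs were excised, weighed and gamma-counted. %ID/organ was calculated against a weighed, counted standard.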

Rattus norvegicus [2] = species on record: Rattus norvegicus; assay: Biodistribution of radiolabeled compound in rat muscle after 30 min activity expressed as %ID/Organ; assay type: ADME, organism-based, Muscle tissue; conditions: in vivo, 0.5 h; how it was run: as §1
Rattus norvegicus [3] = species on record: Rattus norvegicus; assay: Biodistribution of radiolabeled compound in rat fat after 30 min activity expressed as %ID/Organ; assay type: ADME, organism-based, Adipose tissue; conditions: in vivo, 0.5 h; how it was run: as §1
Rattus norvegicus [4] = species on record: Rattus norvegicus; assay: Biodistribution of radiolabeled compound in rat bone after 30 min activity expressed as %ID/Organ; assay type: ADME, organism-based, Bone element; conditions: in vivo, 0.5 h; how it was run: as §1
Rattus norvegicus [5] = species on record: Rattus norvegicus; assay: Biodistribution of radiolabeled compound in rat brain after 2 hr activity expressed as %ID/Organ; assay type: ADME, organism-based; conditions: in vivo; how it was run: as §1
Rattus norvegicus [6] = species on record: Rattus norvegicus; assay: Biodistribution of radiolabeled compound in rat blood after 2 hr activity expressed as %ID/Organ; assay type: ADME, organism-based; conditions: in vivo; how it was run: as §1
Rattus norvegicus [7] = species on record: Rattus norvegicus; assay: Biodistribution of radiolabeled compound in rat blood after 24 hr activity expressed as %ID/Organ; assay type: ADME, organism-based; conditions: in vivo; how it was run: as §1
Rattus norvegicus [8] = species on record: Rattus norvegicus; assay: Biodistribution of radiolabeled compound in rat fat after 24 hr activity expressed as %ID/Organ; assay type: ADME, organism-based, Adipose tissue; conditions: in vivo; how it was run: as §1
Rattus norvegicus [9] = species on record: Rattus norvegicus; assay: Biodistribution of radiolabeled compound in rat lung after 5 min activity expressed as %ID/Organ; assay type: ADME, organism-based; conditions: in vivo; how it was run: as §1
Rattus norvegicus [10] = species on record: Rattus norvegicus; assay: Biodistribution of radiolabeled compound in rat lung after 24 hr activity expressed as %ID/Organ; assay type: ADME, organism-based; conditions: in vivo; how it was run: as §1
Rattus norvegicus [11] = species on record: Rattus norvegicus; assay: Biodistribution of radiolabeled compound in rat brain after 30 min activity expressed as %ID/Organ; assay type: ADME, organism-based; conditions: in vivo, 0.5 h; how it was run: as §1
Rattus norvegicus [12] = species on record: Rattus norvegicus; assay: Biodistribution of radiolabeled compound in rat heart after 30 min activity expressed as %ID/Organ; assay type: ADME, organism-based; conditions: in vivo, 0.5 h; how it was run: as §1
Rattus norvegicus [13] = species on record: Rattus norvegicus; assay: Biodistribution of radiolabeled compound in rat blood after 30 min activity expressed as %ID/Organ; assay type: ADME, organism-based; conditions: in vivo, 0.5 h; how it was run: as §1
Rattus norvegicus [14] = species on record: Rattus norvegicus; assay: Biodistribution of radiolabeled compound in rat heart after 2 hr activity expressed as %ID/Organ; assay type: ADME, organism-based; conditions: in vivo; how it was run: as §1
Rattus norvegicus [15] = species on record: Rattus norvegicus; assay: Biodistribution of radiolabeled compound in rat bone after 5 min activity expressed as %ID/Organ; assay type: ADME, organism-based, Bone element; conditions: in vivo; how it was run: as §1
Rattus norvegicus [16] = species on record: Rattus norvegicus; assay: Biodistribution of radiolabeled compound in rat fat after 2 hr activity expressed as %ID/Organ; assay type: ADME, organism-based, Adipose tissue; conditions: in vivo; how it was run: as §1
Rattus norvegicus [17] = species on record: Rattus norvegicus; assay: Biodistribution of radiolabeled compound in rat kidney after 24 hr activity expressed as %ID/Organ; assay type: ADME, organism-based; conditions: in vivo; how it was run: as §1
Rattus norvegicus [18] = species on record: Rattus norvegicus; assay: Biodistribution of radiolabeled compound in rat bone after 2 hr activity expressed as %ID/Organ; assay type: ADME, organism-based, Bone element; conditions: in vivo; how it was run: as §1
Rattus norvegicus [19] = species on record: Rattus norvegicus; assay: Biodistribution of radiolabeled compound in rat muscle after 24 hr activity expressed as %ID/Organ; assay type: ADME, organism-based, Muscle tissue; conditions: in vivo; how it was run: as §1
Rattus norvegicus [20] = species on record: Rattus norvegicus; assay: Biodistribution of radiolabeled compound in rat kidney after 30 min activity expressed as %ID/Organ; assay type: ADME, organism-based; conditions: in vivo, 0.5 h; how it was run: as §1
Rattus norvegicus [21] = species on record: Rattus norvegicus; assay: Biodistribution of radiolabeled compound in rat liver after 5 min activity expressed as %ID/Organ; assay type: ADME, organism-based; conditions: in vivo; how it was run: as §1
Rattus norvegicus [22] = species on record: Rattus norvegicus; assay: Biodistribution of radiolabeled compound in rat liver after 2 hr activity expressed as %ID/Organ; assay type: ADME, organism-based; conditions: in vivo; how it was run: as §1
Rattus norvegicus [23] = species on record: Rattus norvegicus; assay: Biodistribution of radiolabeled compound in rat lung after 30 min activity expressed as %ID/Organ; assay type: ADME, organism-based; conditions: in vivo, 0.5 h; how it was run: as §1
Rattus norvegicus [24] = species on record: Rattus norvegicus; assay: Biodistribution of radiolabeled compound in rat brain after 24 hr activity expressed as %ID/Organ; assay type: ADME, organism-based; conditions: in vivo; how it was run: as §1
Rattus norvegicus [25] = species on record: Rattus norvegicus; assay: Biodistribution of radiolabeled compound in rat liver after 30 min activity expressed as %ID/Organ; assay type: ADME, organism-based; conditions: in vivo, 0.5 h; how it was run: as §1
Rattus norvegicus [26] = species on record: Rattus norvegicus; assay: Biodistribution of radiolabeled compound in rat fat after 5 min activity expressed as %ID/Organ; assay type: ADME, organism-based, Adipose tissue; conditions: in vivo; how it was run: as §1
Rattus norvegicus [27] = species on record: Rattus norvegicus; assay: Biodistribution of radiolabeled compound in rat bone after 24 hr activity expressed as %ID/Organ; assay type: ADME, organism-based, Bone element; conditions: in vivo; how it was run: as §1
Rattus norvegicus [28] = species on record: Rattus norvegicus; assay: Biodistribution of radiolabeled compound in rat muscle after 5 min activity expressed as %ID/Organ; assay type: ADME, organism-based, Muscle tissue; conditions: in vivo; how it was run: as §1
Rattus norvegicus [29] = species on record: Rattus norvegicus; assay: Biodistribution of radiolabeled compound in rat liver after 24 hr activity expressed as %ID/Organ; assay type: ADME, organism-based; conditions: in vivo; how it was run: as §1
Rattus norvegicus [30] = species on record: Rattus norvegicus; assay: Biodistribution of radiolabeled compound in rat heart after 5 min activity expressed as %ID/Organ; assay type: ADME, organism-based; conditions: in vivo; how it was run: as §1
Rattus norvegicus [31] = species on record: Rattus norvegicus; assay: Biodistribution of radiolabeled compound in rat lung after 2 hr activity expressed as %ID/Organ; assay type: ADME, organism-based; conditions: in vivo; how it was run: as §1
Rattus norvegicus [32] = species on record: Rattus norvegicus; assay: Biodistribution of radiolabeled compound in rat muscle after 2 hr activity expressed as %ID/Organ; assay type: ADME, organism-based, Muscle tissue; conditions: in vivo; how it was run: as §1
Rattus norvegicus [33] = species on record: Rattus norvegicus; assay: Biodistribution of radiolabeled compound in rat blood after 5 min activity expressed as %ID/Organ; assay type: ADME, organism-based; conditions: in vivo; how it was run: as §1
Rattus norvegicus [34] = species on record: Rattus norvegicus; assay: Biodistribution of radiolabeled compound in rat heart after 24 hr activity expressed as %ID/Organ; assay type: ADME, organism-based; conditions: in vivo; how it was run: as §1
Rattus norvegicus [35] = species on record: Rattus norvegicus; assay: Biodistribution of radiolabeled compound in rat kidney after 2 hr activity expressed as %ID/Organ; assay type: ADME, organism-based; conditions: in vivo; how it was run: as §1
Rattus norvegicus [36] = species on record: Rattus norvegicus; assay: Biodistribution of radiolabeled compound in rat brain after 5 min activity expressed as %ID/Organ; assay type: ADME, organism-based; conditions: in vivo; how it was run: as §1
Rattus norvegicus [37] = species on record: Rattus norvegicus; assay: Biodistribution of radiolabeled compound in rat liver after 24 hr postinjection activity expressed as %ID/Organ; assay type: ADME, organism-based; conditions: in vivo
Rattus norvegicus [38] = species on record: Rattus norvegicus; assay: Biodistribution of radiolabeled compound in rat blood after 24 hr postinjection activity expressed as %ID/Organ; assay type: ADME, organism-based; conditions: in vivo
Rattus norvegicus [39] = species on record: Rattus norvegicus; assay: Biodistribution of radiolabeled compound in rat kidney after 24 hr postinjection activity expressed as %ID/Organ; assay type: ADME, organism-based; conditions: in vivo

## Cu-CB-DO2A
Rattus norvegicus [1]
  Biodistribution: 2.64%
Rattus norvegicus [2]
  Biodistribution: 6.42%
Rattus norvegicus [3]
  Biodistribution: 2.14%
Rattus norvegicus [4]
  Biodistribution: 1.69%
Rattus norvegicus [5]
  Biodistribution: 0.008%
Rattus norvegicus [6]
  Biodistribution: 0.32%
Rattus norvegicus [7]
  Biodistribution: 0.14%
Rattus norvegicus [8]
  Biodistribution: 0.12%
Rattus norvegicus [9]
  Biodistribution: 0.72%
Rattus norvegicus [10]
  Biodistribution: 0.019%
Rattus norvegicus [11]
  Biodistribution: 0.036%
Rattus norvegicus [12]
  Biodistribution: 0.067%
Rattus norvegicus [13]
  Biodistribution: 3.79%
Rattus norvegicus [14]
  Biodistribution: 0.0095%
Rattus norvegicus [15]
  Biodistribution: 4.52%
Rattus norvegicus [16]
  Biodistribution: 0.22%
Rattus norvegicus [17]
  Biodistribution: 0.064%
Rattus norvegicus [18]
  Biodistribution: 0.56%
Rattus norvegicus [19]
  Biodistribution: 0.28%
Rattus norvegicus [20]
  Biodistribution: 1.14%
Rattus norvegicus [21]
  Biodistribution: 2.47%
Rattus norvegicus [22]
  Biodistribution: 0.93%
Rattus norvegicus [23]
  Biodistribution: 0.21%
Rattus norvegicus [24]
  Biodistribution: 0.002%
Rattus norvegicus [25]
  Biodistribution: 1.47%
Rattus norvegicus [26]
  Biodistribution: 3.99%
Rattus norvegicus [27]
  Biodistribution: 0.24%
Rattus norvegicus [28]
  Biodistribution: 18.27%
Rattus norvegicus [29]
  Biodistribution: 0.39%
Rattus norvegicus [30]
  Biodistribution: 0.22%
Rattus norvegicus [31]
  Biodistribution: 0.044%
Rattus norvegicus [32]
  Biodistribution: 1.39%
Rattus norvegicus [33]
  Biodistribution: 13.45%
Rattus norvegicus [34]
  Biodistribution: 0.0065%
Rattus norvegicus [35]
  Biodistribution: 0.44%
Rattus norvegicus [36]
  Biodistribution: 0.097%

## Cu-CB-TE2A
Rattus norvegicus [37]
  Biodistribution: 0.14%
Rattus norvegicus [38]
  Biodistribution: 0.032%
Rattus norvegicus [39]
  Biodistribution: 0.064%

## Cu-DOTA
Rattus norvegicus [37]
  Biodistribution: 1.05%
Rattus norvegicus [38]
  Biodistribution: 0.58%
Rattus norvegicus [39]
  Biodistribution: 0.54%

## Cu-TETA
Rattus norvegicus [37]
  Biodistribution: 0.49%
Rattus norvegicus [38]
  Biodistribution: 0.21%
Rattus norvegicus [39]
  Biodistribution: 0.21%
